Results on two molecules are retold here after ChEMBL document CHEMBL1148732, “New 2-arylpyrazolo[3,4-c]quinoline derivatives as potent and selective human A3 adenosine receptor antagonists. Synthesis, pharmacological evaluation, and ligand-receptor modeling studies” (J Med Chem, 2007).

One experiment addresses Adenosine receptor A2a (Homo sapiens, UniProt P29274). As to the kind of experiment: Displacement of [3H]NECA from human adenosine A2A receptor expressed in CHO cells at 10 uM. Type of experiment: cell-based. (Displacement assays read how much labelled ligand stays bound in the presence of the test substance.)
For experiment [1], the target named is T1, Adenosine receptor A3 (Homo sapiens, UniProt P0DMS8).
T1 sequence (P0DMS8 whole entry): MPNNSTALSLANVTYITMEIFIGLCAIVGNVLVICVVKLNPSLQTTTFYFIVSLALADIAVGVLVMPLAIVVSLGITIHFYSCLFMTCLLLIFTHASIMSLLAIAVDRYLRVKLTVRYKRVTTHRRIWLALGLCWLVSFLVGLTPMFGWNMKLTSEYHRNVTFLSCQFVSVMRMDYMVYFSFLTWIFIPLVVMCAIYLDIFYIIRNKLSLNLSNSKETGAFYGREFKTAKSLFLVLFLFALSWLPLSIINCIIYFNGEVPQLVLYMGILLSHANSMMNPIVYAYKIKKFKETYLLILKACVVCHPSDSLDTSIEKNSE
Kind of experiment: Antagonist activity at human adenosine A3 receptor expressed in CHO cells assessed as inhibition of NECA-induced cAMP accumulation. The experiment is classed as functional, cell-based. The essentials:
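CHO cells stably expressing hA3 were plated and used after 48 h. They were preincubated 15 min at 37 °C with Ro 20-1724 (20 µM) and adenosine deaminase (1 U/mL). Compounds at several concentrations were then added with 100 nM NECA and 10 µM forskolin for 15 min at 37 °C. Lysis in 0.4 N HCl. cAMP was measured by competitive binding against [3H]cAMP (2 nM) with adrenal binding protein, 150 min at 4 °C. EC50 from sigmoid nonlinear regression.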
For orientation: cAMP levels reflect the balance of adenylyl cyclase and phosphodiesterase activity.

For experiment [2], the target named is T1, Adenosine receptor A3. Kind of experiment: Displacement of [125I]AB-MECA from human adenosine A3 receptor expressed in CHO cells. The experiment is classed as cell-based. The essentials: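 Five displacer concentrations, each in triplicate. IC50 by nonlinear regression, converted to Ki with Cheng-Prusoff. Means ± SEM of four separate assays.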
Experiment [3] concerns the target Adenosine receptor A2a (Rattus norvegicus) (UniProt P30543). Kind of experiment: Displacement of [3H]CGS 21680 from Wistar rat adenosine A2A receptor at 10 uM.
The target of experiment [4] is T2, Adenosine receptor A3 (Rattus norvegicus) (UniProt P28647).
T2 sequence (whole entry): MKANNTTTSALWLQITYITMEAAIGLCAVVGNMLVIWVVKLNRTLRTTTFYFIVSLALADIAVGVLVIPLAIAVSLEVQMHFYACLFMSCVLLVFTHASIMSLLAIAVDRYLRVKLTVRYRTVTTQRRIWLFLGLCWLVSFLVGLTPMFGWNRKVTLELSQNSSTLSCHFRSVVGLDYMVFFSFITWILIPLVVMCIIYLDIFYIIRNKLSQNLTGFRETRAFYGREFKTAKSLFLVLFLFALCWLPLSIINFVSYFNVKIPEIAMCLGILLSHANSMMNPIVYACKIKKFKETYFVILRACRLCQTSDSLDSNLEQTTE
Kind of experiment: Displacement of [3H](R)-PIA from Wistar rat adenosine A3 receptor at 1 uM. In short, it runs like this:
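Rat testis membranes (0.1-0.2 mg protein) incubated with 4 nM [3H]-(R)-PIA and 150 nM DPCPX to block A1 sites. Buffer: 50 mM Tris/HCl pH 7.4, 1 mM EDTA, 10 mM MgCl2. Nonspecific binding defined with 15 µM (R)-PIA. Separation by filtration and scintillation counting. Result is % displacement at 1 µM.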

The target of experiment [5] is T3, Adenosine receptor A1 (Homo sapiens) (UniProt P30542).
T3 sequence (whole entry): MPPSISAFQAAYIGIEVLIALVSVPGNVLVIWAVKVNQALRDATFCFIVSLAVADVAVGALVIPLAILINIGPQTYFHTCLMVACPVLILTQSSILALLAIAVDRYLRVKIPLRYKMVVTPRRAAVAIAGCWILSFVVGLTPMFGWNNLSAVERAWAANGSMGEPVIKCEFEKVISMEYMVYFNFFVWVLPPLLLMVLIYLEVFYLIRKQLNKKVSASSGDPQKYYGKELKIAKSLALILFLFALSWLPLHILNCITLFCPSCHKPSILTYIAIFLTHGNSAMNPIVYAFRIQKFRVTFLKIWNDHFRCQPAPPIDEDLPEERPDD
Kind of experiment: Displacement of [3H]DPCPX from human adenosine A1 receptor expressed in CHO cells at 10 uM. The experiment is classed as cell-based.

A further experiment addresses T4, Adenosine receptor A1 (Rattus norvegicus, UniProt P25099).
T4 sequence (P25099 whole entry): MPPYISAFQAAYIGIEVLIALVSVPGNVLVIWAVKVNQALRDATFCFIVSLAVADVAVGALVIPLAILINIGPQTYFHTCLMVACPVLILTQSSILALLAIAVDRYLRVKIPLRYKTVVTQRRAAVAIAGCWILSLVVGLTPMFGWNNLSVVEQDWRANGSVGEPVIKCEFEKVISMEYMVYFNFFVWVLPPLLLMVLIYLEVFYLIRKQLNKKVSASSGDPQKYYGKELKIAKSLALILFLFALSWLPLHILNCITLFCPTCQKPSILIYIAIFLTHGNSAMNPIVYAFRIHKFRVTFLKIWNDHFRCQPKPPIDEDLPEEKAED
As to the kind of experiment: Displacement of [3H]DPCPX from Wistar rat adenosine A1 receptor. In short, it runs like this:
(§1)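 Male Wistar rat cortex membranes (40-50 µg protein) incubated 180 min at 25 °C with 0.2-0.5 nM [3H]DPCPX. Buffer: 50 mM Tris/HCl, 2 mM MgCl2, pH 7.7. Run in triplicate. Nonspecific binding defined with 20 µM R-PIA. GF/C filtration; KD 0.51 nM.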

In experiment [6] the target is T2, Adenosine receptor A3 (Rattus norvegicus). Kind of experiment: Antagonist activity at adenosine A3 receptor in Wistar rat hippocampal slices by prevention of glucose deprivation-induced synaptic impairment assessed as synaptic recovery at 100 nM. Type of experiment: functional, tissue-based. On the set-up: scale not given: the % may be the effect or the level left. To be noted: Hippocampus. In short, it runs like this: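 Male Wistar rat hippocampal slices (400 µm) superfused with oxygenated aCSF at 30-32 °C and 2 mL/min. CA1 fepsps were evoked from stratum radiatum. OGD was 7 min of glucose-free aCSF gassed with 95% N2-5% CO2. Antagonist (100 nM) was given from 10 min before until 5 min after OGD. Readout: fepsp amplitude at 15 min reperfusion as % of the 5-min pre-OGD baseline; n=5, one-way ANOVA with Newman-Keuls.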

Experiment [7] has as its target T5, Adenosine receptor A1 (Rattus norvegicus) (UniProt P25099).
T5 sequence (whole entry): T4 sequence (P25099 whole entry)
As to the kind of experiment: Displacement of [3H]DPCPX from Wistar rat adenosine A1 receptor at 10 uM. In short, it runs like this: as §1

Chain of Adenosine receptor A2a (P29274 whole entry): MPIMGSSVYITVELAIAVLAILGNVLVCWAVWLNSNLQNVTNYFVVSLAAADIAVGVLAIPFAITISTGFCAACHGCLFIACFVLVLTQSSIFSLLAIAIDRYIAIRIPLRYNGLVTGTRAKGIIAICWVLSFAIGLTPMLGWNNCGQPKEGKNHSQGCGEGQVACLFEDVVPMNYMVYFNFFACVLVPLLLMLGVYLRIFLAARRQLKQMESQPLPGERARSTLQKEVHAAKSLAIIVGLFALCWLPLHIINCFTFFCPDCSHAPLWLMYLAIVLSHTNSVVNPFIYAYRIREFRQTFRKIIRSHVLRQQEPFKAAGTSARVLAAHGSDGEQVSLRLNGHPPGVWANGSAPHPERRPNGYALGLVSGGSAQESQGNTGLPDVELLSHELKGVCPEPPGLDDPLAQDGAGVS
Chain of Adenosine receptor A2a (Rattus norvegicus) (P30543 whole entry): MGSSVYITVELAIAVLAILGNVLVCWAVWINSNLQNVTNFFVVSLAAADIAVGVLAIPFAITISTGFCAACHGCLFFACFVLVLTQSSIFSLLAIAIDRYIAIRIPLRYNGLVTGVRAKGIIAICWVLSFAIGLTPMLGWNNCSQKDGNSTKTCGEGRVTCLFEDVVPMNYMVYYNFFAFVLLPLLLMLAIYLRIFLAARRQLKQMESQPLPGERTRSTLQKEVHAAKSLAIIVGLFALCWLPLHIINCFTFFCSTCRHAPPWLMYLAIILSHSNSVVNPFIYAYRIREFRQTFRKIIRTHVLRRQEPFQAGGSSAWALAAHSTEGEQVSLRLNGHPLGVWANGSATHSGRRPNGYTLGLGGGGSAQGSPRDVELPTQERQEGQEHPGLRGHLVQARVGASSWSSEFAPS

Take `O=C(Nc1nc2ccccc2c2cn(-c3ccccc3)nc12)C(c1ccccc1)c1ccccc1`: the Activity on Adenosine receptor A2a came to 21%; in experiment [3] it was 26%; in experiment [4] it was 30%; in [5], 0%; in experiment [6] it was 47%. In addition, the EC50 (in general, the concentration giving half of the maximal effect) at Adenosine receptor A3 [1] came to 3.8 nM. For the same molecule, the Ki (commonly the equilibrium dissociation constant of an inhibitor or competing ligand from its target) on Adenosine receptor A3 [2] came out at 8.9 nM; at Adenosine receptor A1, 1490 nM.

Turning to `COc1ccc(-n2cc3c(n2)c(N(C(=O)c2ccccc2)C(=O)c2ccccc2)nc2ccccc23)cc1`, the Activity on Adenosine receptor A2a came to 7%; in [3] it was 2%; in [4], 28%; in [5], 25%; in experiment [7], 11%; in experiment [6], 84%. In addition, the EC50 at Adenosine receptor A3 [1] was determined as 11.2 nM. Moreover, the affinity at Adenosine receptor A3 [2] corresponds to a Ki of 17.2 nM.
